Measurements as given in PMC3028369 (Diabetes, 2011).
Values after ≈ are worked out from the molar mass of the structure shown.

Key:
[1] = tested on: KKA^Y mice; test: Hyperinsulinemic-euglycemic clamp in diabetic KKA^Y mice; type: in vivo, mouse; conditions: 20 mg/kg oral gavage four times at 12-h intervals
Procedure, shortened: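 Insulin-resistant KKAY mice received test compound at 20 mg/kg by oral gavage four times at 12-h intervals. A jugular catheter was placed under anaesthesia 4–5 days earlier. Plasma [3H]glucose was sampled before, during and at the end. HGP was taken basally and under clamp. N = 7; two-tailed Student t test.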

[2] = Aqueous solubility; type: physicochemical
[3] = tested on: C57BL/6 mice; test: High-fat diet-induced elevated fasting blood glucose; type: in vivo, mouse; conditions: 10 mg/kg/day in high-fat diet for 10 weeks, 4-h fast
Procedure, shortened: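 C57BL/6 mice ate a high-fat diet (55% of calories from fat) for 10 weeks, with or without test compound at 10 mg/kg/day. Blood glucose was measured after a 4-h fast, N = 5.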

[4] = Oral bioavailability in rats; type: in vivo, rat
[5] = tested on: mouse aortic ECs; test: IL-6 and KC production in mouse aortic ECs; type: cell-based; conditions: for effect on IL-6 production in ECs (ELISA): 16 h, 10 nmol/L CPA, 100 nmol/L CGS21680, 10 nmol/L Cl-IBMECA
Procedure, shortened: (§1)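 Mouse aortic endothelial cells were exposed to the nonselective agonist NECA over a time course. IL-6 and KC were read out as mRNA by quantitative RT-PCR and as secreted protein.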

[6] = tested on: mouse aortic ECs; test: Cyclic AMP accumulation in mouse aortic ECs; type: cell-based; conditions: ECs from C57BL/6 mice
[7] = tested on: mouse aortic ECs; test: IL-6 mRNA induction in mouse aortic ECs; type: cell-based
Procedure, shortened: as §1

[8] = tested on: C57BL/6J and adenosine receptor knockout mice; test: NECA gavage before glucose tolerance test, fasting glucose and plasma IL-6; type: in vivo, mouse
Procedure, shortened: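 Male 8-week C57BL/6J mice and congenic adenosine receptor knockouts (N = 5) received an oral bolus of vehicle or NECA (0.3 mg/kg) 35 min before an ip GTT (1.25 g/kg). Blood glucose was read by glucometer and AUC calculated. Fasting glucose was taken 35 min after gavage. Plasma IL-6 was measured 4 h after dosing.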

With `CCCn1c(=O)n(C2CC2)c(=O)c2[nH]c(-c3ccc(N(CC)C(=O)c4cccnc4)nc3)nc21` [ATL-801] the “basal HGP rate” value [1] was “markedly reduced”, the “clamp HGP rate (insulin-stimulated state)” value [1] was “markedly reduced” and the “increase in hepatic insulin action (insulin-mediated percent suppression of basal HGP)” value [1] was 30%. For the same molecule, the aqueous solubility [2] was 30 µg/mL (≈ 65.3 µM), the “diet-induced elevated fasting blood glucose” value [3] was “significantly reduced” and the oral bioavailability [4] was 73%.

With `CCNC(=O)[C@H]1O[C@@H](n2cnc3c(N)nc(NCCc4ccc(CCC(=O)O)cc4)nc32)[C@H](O)[C@@H]1O` [CGS21680] the “effect on IL-6 production in ECs (ELISA)” value [5] was “without effect”.

For `OC[C@H]1O[C@@H](n2cnc3c(NC4CCCC4)ncnc32)[C@H](O)[C@@H]1O` [CPA], the “effect on IL-6 production in ECs (ELISA)” value [5] was “without effect”.

In the case of `CNC(=O)[C@H]1O[C@@H](n2cnc3c(NCc4cccc(I)c4)nc(Cl)nc32)[C@H](O)[C@@H]1O` [Cl-IB-MECA], the “effect on IL-6 production in ECs (ELISA)” value [5] is reported as “without effect”.

For `Nc1nc2c(cnn2CCc2ccc(S(=O)(=O)F)cc2)c2nc(-c3ccco3)nn12` [FSPTP], the “effect on NECA-induced increase in cyclic AMP” value ([6]; 1 μmol/L ATL-692, 100 nmol/L FSPTP) was “not affected”.

For `CCCCCCOC(=O)[C@]1(O)C[C@@H]2O[C@@]1(C)n1c3ccccc3c3c4c(c5c6ccccc6n2c5c31)C(=O)NC4` [KT5720], the “inhibition of IL-6 mRNA induction by NECA” value ([7]; ECs, inhibitor at 1 μmol/L) was “significantly inhibited”.

For `CCNC(=O)[C@H]1O[C@@H](n2cnc3c(N)ncnc32)[C@H](O)[C@@H]1O` [NECA, 5′-N-ethylcarboxamidoadensoine], the “IL-6 production (protein) in ECs” value ([5]; 1 μmol/L, time course) was “more sustained stimulation”, the “production of the murine IL-8 homolog KC in ECs” value ([5]; 1 μmol/L, time course) was “stimulates the production” and the EC50 ([5]; read-out: EC50 to stimulate IL-6 production in ECs, ECs from C57BL/6 mice, 24 h) was 140 nM. The “cyclic AMP in ECs” value ([6]; agonist alone) was “rapid increase in cyclic AMP”, the “IL-6 mRNA in ECs” value ([7]; 1 μmol/L, time course) was “transient increase” and the “plasma IL-6” value ([8]; C57BL/6J mice, 4 h after administration) was “increase in plasma IL-6”. For the same molecule, the fasting glucose levels ([8]; C57BL/6 mice, 35 min after gavage) was “significantly increased” and the “glucose disposal during GTT” value ([8]; wild-type fasted mice, oral gavage 0.3 mg/kg 35 min before GTT) was “substantial delay in glucose disposal”.
